≈ marks a conversion by molar mass, not a printed value. Calls of active or inactive are those of the source. The rule behind the calls is not given here.
What was measured:
Bacillus spizizenii = assay: Antibacterial activity against Bacillus subtilis ATCC 6633 assessed as growth inhibition after 24 hrs by micro dilution method; assay type: functional; settings: ATCC 6633, 24 h
In short: (§1)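 MIC determined by broth microdilution in casein soy broth (pH 7.3) at an inoculum of 10^5 CFU/mL, incubated 24 h at 37 C. Levofloxacin was the comparator and controls were run alongside. Samples were tested in quadruplicate.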

Staphylococcus aureus [1] = assay: Antibacterial activity against Staphylococcus aureus ATCC 6538p assessed as growth inhibition after 24 hrs by micro dilution method; assay type: functional; in short: as §1
Shigella sonnei [2] = assay: Antibacterial activity against Shigella sonnei ATCC 15305 assessed as growth inhibition after 24 hrs by micro dilution method; assay type: functional; settings: ATCC 15305, 24 h; in short: as §1
Pseudomonas aeruginosa = assay: Antibacterial activity against Pseudomonas aeruginosa ATCC […] assessed as growth inhibition after 24 hrs by micro dilution method; assay type: functional; in short: as §1
Escherichia coli [3] = assay: Antibacterial activity against Escherichia coli ATCC 25922 assessed as growth inhibition after 24 hrs by micro dilution method; assay type: functional; settings: ATCC 25922, 24 h; in short: as §1
Staphylococcus aureus [4] = assay: Antibacterial activity against Staphylococcus aureus ATCC 6538p; assay type: functional; in short: as §1
Shigella sonnei [5] = assay: Antibacterial activity against Shigella sonnei ATCC 15305; assay type: functional
Escherichia coli [6] = assay: Antibacterial activity against Escherichia coli ATCC 25922; assay type: functional
Enterococcus sp. [7] = assay: Antibacterial activity against Enterococcus sp. ATCC 6589 assessed as growth inhibition after 24 hrs by micro dilution method; assay type: functional; settings: ATCC 6589, 24 h; in short: as §1
Klebsiella aerogenes = assay: Antibacterial activity against Enterobacter aerogenes ATCC 13048 assessed as growth inhibition after 24 hrs by micro dilution method; assay type: functional; settings: ATCC 13048, 24 h; in short: as §1
Salmonella typhimurium [8] = assay: Antibacterial activity against Salmonella typhimurium ATCC 14028 assessed as growth inhibition after 24 hrs by micro dilution method; assay type: functional, Salmonella enterica subsp. enterica serovar Typhimurium; settings: Salmonella enterica, ATCC 14028, 24 h; in short: as §1
Morganella morganii [9] = assay: Antibacterial activity against Morganella morganii ATCC 8019 assessed as growth inhibition after 24 hrs by micro dilution method; assay type: functional; settings: ATCC 8019, 24 h; in short: as §1
Enterococcus sp. [10] = assay: Antibacterial activity against Enterococcus sp. ATCC 6589; assay type: functional
Salmonella typhimurium [11] = assay: Antibacterial activity against Salmonella typhimurium ATCC 14028; assay type: functional, Salmonella enterica subsp. enterica serovar Typhimurium; in short: as §1
Burkholderia cepacia [12] = assay: Antibacterial activity against Burkholderia cepacia ATCC 17759; assay type: functional
Morganella morganii [13] = assay: Antibacterial activity against Morganella morganii ATCC 8019; assay type: functional
Enterococcus sp. [14] = assay: Antibacterial activity against Enterococcus sp. ATCC 6589 assessed as growth inhibition by measuring turbidity of medium measured over 10 hrs by microplate reader analysis; assay type: functional, organism-based
In short: (§2)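 Overnight casein soy broth cultures (37 C) were centrifuged, resuspended in fresh medium and adjusted to about 5 10^7 cells/mL (OD620 0.2). Cells were grown in microplate wells to mid-log phase, then twofold serial dilutions of the test agents in fresh medium were added. OD620 was read every 15 min at 23 C for 10 h, with 30 s shaking between reads. Runs were in quadruplicate.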

Morganella morganii [15] = assay: Antibacterial activity against Morganella morganii ATCC 8019 assessed as growth inhibition by measuring turbidity of medium measured over 10 hrs by microplate reader analysis; assay type: functional, organism-based; in short: as §2
Enterococcus sp. [16] = assay: Antibacterial activity against Enterococcus sp. ATCC 6589 assessed as growth inhibition by measuring turbidity of medium at MIC measured over 10 hrs by microplate reader analysis; assay type: functional, organism-based; in short: as §2
Morganella morganii [17] = assay: Antibacterial activity against Morganella morganii ATCC 8019 assessed as growth inhibition by measuring turbidity of medium at >= MIC measured over 10 hrs by microplate reader analysis; assay type: functional, organism-based; in short: as §2
Enterococcus sp. [18] = assay: Antibacterial activity against Enterococcus sp. ATCC 6589 assessed as growth inhibition by measuring turbidity of medium at 3.12 ug/mL measured after 3 hrs by microplate reader analysis; assay type: functional, organism-based; in short: as §2
Burkholderia cepacia [19] = assay: Antibacterial activity against Burkholderia cepacia ATCC 17759 assessed as growth inhibition after 24 hrs by micro dilution method; assay type: functional; settings: ATCC 17759, 24 h; in short: as §1
Enterococcus sp. [20] = assay: Antibacterial activity against Enterococcus sp. ATCC 6589 assessed as growth inhibition by measuring turbidity of medium at 6.25 to 100 ug/mL measured over 10 hrs by microplate reader analysis; assay type: functional, organism-based; in short: as §2
Enterococcus sp. [21] = assay: Antibacterial activity against Enterococcus sp. ATCC 6589 assessed as growth inhibition by measuring turbidity of medium at 25 to 400 ug/mL measured over 10 hrs by microplate reader analysis; assay type: functional, organism-based; in short: as §2

Row | MIC (Bacillus spizizenii) [µg/mL] | MIC (Staphylococcus aureus [1]) [µg/mL] | MIC (Shigella sonnei [2]) [µg/mL] | MIC (Pseudomonas aeruginosa) [µg/mL] | MIC (Escherichia coli [3]) [µg/mL] | SMILES | MLC (Staphylococcus aureus [4]) [µg/mL] | MLC (Shigella sonnei [5]) [µg/mL] | MLC (Escherichia coli [6]) [µg/mL] | further results
1 | 100 (≈ 291 µM) | 50 (≈ 146 µM) | 50 (≈ 146 µM) | 100 (≈ 291 µM) | 100 (≈ 291 µM) | O=C1Nc2ccccc2C(O)C1(Cc1ccccc1)Cc1ccccc1 (stereo not given) | >200 | >200 | >200 | 
2 | 1.56 (≈ 3.78 µM) | 6.25 (≈ 15.2 µM) | 6.25 (≈ 15.2 µM) | 100 (≈ 243 µM) | 1.52 (≈ 3.69 µM) | O=C1Nc2ccccc2C(O)C1(Cc1ccc(Cl)cc1)Cc1ccc(Cl)cc1 (stereo not given) | 100 (≈ 243 µM) | 100 (≈ 243 µM) | 25 (≈ 60.6 µM) | 
3 | > 100 | 50 (≈ 87.5 µM) | 50 (≈ 87.5 µM) | 50 (≈ 87.5 µM) | 50 (≈ 87.5 µM) | O=C1N(Cc2ccc(Cl)cc2)c2ccc(Cl)cc2C(O)C1(Cc1ccc(Cl)cc1)Cc1ccc(Cl)cc1 (stereo not given) | 100 (≈ 175 µM) | 100 (≈ 175 µM) | >100 | 
4 | 3.12 (≈ 6.57 µM) | 6.25 (≈ 13.2 µM) | 50 (≈ 105 µM) | 50 (≈ 105 µM) | 50 (≈ 105 µM) | CCN1C(=O)C(Cc2ccc(Cl)cc2)(Cc2ccc(Cl)cc2)C(O)c2cc(Cl)ccc21 (stereo not given) | 50 (≈ 105 µM) | 100 (≈ 211 µM) | 100 (≈ 211 µM) | MIC (Enterococcus sp. [7]): 6.25 µg/mL (≈ 13.2 µM); MIC (Klebsiella aerogenes): 50 µg/mL (≈ 105 µM); MIC (Salmonella typhimurium [8]): 50 µg/mL (≈ 105 µM); MIC (Morganella morganii [9]): 6.25 µg/mL (≈ 13.2 µM); MLC (Enterococcus sp. [10]): 25 µg/mL (≈ 52.7 µM); MLC (Salmonella typhimurium [11]): 100 µg/mL (≈ 211 µM); MLC (Burkholderia cepacia [12]): 12.5 µg/mL (≈ 26.3 µM); MLC (Morganella morganii [13]): 12.5 µg/mL (≈ 26.3 µM); growth inhibition (GI) (Enterococcus sp. [14]): Dose-dependent effect; growth inhibition (GI) (Morganella morganii [15]): Dose-dependent effect
5 | 3.12 (≈ 6.98 µM) | 3.12 (≈ 6.98 µM) | 3.12 (≈ 6.98 µM) | 50 (≈ 112 µM) | 3.12 (≈ 6.98 µM) | O=C1Nc2ccc(Cl)cc2C(O)C1(Cc1ccc(Cl)cc1)Cc1ccc(Cl)cc1 (stereo not given) | 12.5 (≈ 28 µM) | 12.5 (≈ 28 µM) | 50 (≈ 112 µM) | MIC (Enterococcus sp. [7]): 6.25 µg/mL (≈ 14 µM); MIC (Klebsiella aerogenes): 50 µg/mL (≈ 112 µM); MIC (Salmonella typhimurium [8]): 50 µg/mL (≈ 112 µM); MIC (Morganella morganii [9]): 6.25 µg/mL (≈ 14 µM); MLC (Enterococcus sp. [10]): 50 µg/mL (≈ 112 µM); MLC (Salmonella typhimurium [11]): 100 µg/mL (≈ 224 µM); MLC (Morganella morganii [13]): 6.25 µg/mL (≈ 14 µM); growth inhibition (GI) (Enterococcus sp. [16]): Active; growth inhibition (GI) (Morganella morganii [17]): Active
6 | 50 (≈ 134 µM) | 100 (≈ 268 µM) | 100 (≈ 268 µM) | 100 (≈ 268 µM) | 100 (≈ 268 µM) | COc1ccc2c(c1)C(O)C(Cc1ccccc1)(Cc1ccccc1)C(=O)N2 (stereo not given) | >200 | >200 | >200 | 
7 | 25 (≈ 69.2 µM) | 50 (≈ 138 µM) | 25 (≈ 69.2 µM) | 50 (≈ 138 µM) | 25 (≈ 69.2 µM) | O=C1Nc2ccc(F)cc2C(O)C1(Cc1ccccc1)Cc1ccccc1 (stereo not given) | >200 | >200 | >200 | 
8 | 50 (≈ 140 µM) | 100 (≈ 280 µM) | 100 (≈ 280 µM) | 100 (≈ 280 µM) | 50 (≈ 140 µM) | CN1C(=O)C(Cc2ccccc2)(Cc2ccccc2)C(O)c2ccccc21 (stereo not given) | >200 | >200 | >200 | 
9 | 12.5 (≈ 30.3 µM) | 12.5 (≈ 30.3 µM) | 12.5 (≈ 30.3 µM) | 100 (≈ 243 µM) | 12.5 (≈ 30.3 µM) | O=C1Nc2ccccc2C(O)C1(Cc1ccccc1Cl)Cc1ccccc1Cl (stereo not given) | 200 (≈ 485 µM) | 200 (≈ 485 µM) | 200 (≈ 485 µM) | growth inhibition (GI) (Enterococcus sp. [18]): inactive
10 | 3.12 | 3.12 | 3.12 | 3.12 | 3.12 | C[C@H]1COc2c(N3CCN(C)CC3)c(F)cc3c(=O)c(C(=O)O)cn1c23.C[C@H]1COc2c(N3CCN(C)CC3)c(F)cc3c(=O)c(C(=O)O)cn1c23.O [LEVOFLOXACIN] | 3.12 | 3.12 | 3.12 | MIC (Enterococcus sp. [7]): 0.78 µg/mL; MIC (Klebsiella aerogenes): 0.78 µg/mL; MIC (Salmonella typhimurium [8]): 0.78 µg/mL; MIC (Burkholderia cepacia [19]): 0.78 µg/mL; MIC (Morganella morganii [9]): 0.78 µg/mL; MLC (Enterococcus sp. [10]): 0.78 µg/mL; MLC (Salmonella typhimurium [11]): 0.78 µg/mL; MLC (Burkholderia cepacia [12]): 0.78 µg/mL; MLC (Morganella morganii [13]): 0.78 µg/mL; growth inhibition (GI) (Enterococcus sp. [20]): Active
11 | > 200 | > 200 | > 200 | > 200 | 100 (≈ 233 µM) | CCOC(=O)CN1C(=O)C(Cc2ccccc2)(Cc2ccccc2)C(O)c2ccccc21 (stereo not given) |  |  | >200 | 
12 | 50 (≈ 140 µM) | 50 (≈ 140 µM) | 50 (≈ 140 µM) | 100 (≈ 280 µM) | 25 (≈ 69.9 µM) | Cc1ccc2c(c1)C(O)C(Cc1ccccc1)(Cc1ccccc1)C(=O)N2 (stereo not given) | >200 | >200 | >200 | 
13 | 100 (≈ 231 µM) | 100 (≈ 231 µM) | 200 (≈ 461 µM) | > 200 | 100 (≈ 231 µM) | O=C1N(Cc2ccccc2)c2ccccc2C(O)C1(Cc1ccccc1)Cc1ccccc1 (stereo not given) | >200 | >200 | >200 | 
14 | 12.5 (≈ 33.1 µM) | 25 (≈ 66.2 µM) | 12.5 (≈ 33.1 µM) | 50 (≈ 132 µM) | 12.5 (≈ 33.1 µM) | O=C1Nc2ccc(Cl)cc2C(O)C1(Cc1ccccc1)Cc1ccccc1 (stereo not given) | >200 | >200 | 200 (≈ 529 µM) | 
15 | 100 (≈ 248 µM) | 100 (≈ 248 µM) | 100 (≈ 248 µM) | 100 (≈ 248 µM) | 100 (≈ 248 µM) | COc1ccc(CC2(Cc3ccc(OC)cc3)C(=O)Nc3ccccc3C2O)cc1 (stereo not given) | 200 (≈ 496 µM) | >200 | >200 | 
16 |  |  |  |  |  | CC1(C)S[C@@H]2[C@H](NC(=O)[C@H](N)c3ccccc3)C(=O)N2[C@H]1C(=O)O |  |  |  | growth inhibition (GI) (Enterococcus sp. [21]): Active
17 | 12.5 (≈ 33.6 µM) | 100 (≈ 269 µM) | 200 (≈ 538 µM) | 100 (≈ 269 µM) | 100 (≈ 269 µM) | CCN1C(=O)C(Cc2ccccc2)(Cc2ccccc2)C(O)c2ccccc21 (stereo not given) | >200 | >200 | >200 | 
18 | 100 (≈ 268 µM) | 100 (≈ 268 µM) | 100 (≈ 268 µM) | 100 (≈ 268 µM) | 100 (≈ 268 µM) | COc1cccc2c1NC(=O)C(Cc1ccccc1)(Cc1ccccc1)C2O (stereo not given) | >200 | >200 | >200 | 
